Reference: ChEMBL document CHEMBL1155415, “Synthesis, characterization, and in vitro antimicrobial activities of 5-alkenyl/hydroxyalkenyl-2-phenylamine-1,3,4-oxadiazoles and thiadiazoles” (2010)
Converted amounts (≈) assume the structure as drawn.

How the values were obtained:
Assay type in all cases: functional
[1] = tested on: Staphylococcus aureus; assay: Antibacterial activity against Staphylococcus aureus ATCC 25923 after 24 hrs by two fold dilution technique; details: ATCC 25923, 24 h
Procedure, shortened: (§1)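 Broth dilution MIC. Nutrient broth held log two-fold serial dilutions of compound and was inoculated with about 5 × 10⁵ c.f.u./ml of actively dividing bacteria. Incubation was 24 h at 37 °C, with growth checked visually and spectrophotometrically. MIC is the lowest concentration arresting growth.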

[2] = tested on: Candida albicans; assay: Ratio of MFC to MIC for Candida albicans
Procedure, shortened: (§2)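 MFC: 0.1 ml from each MIC tube was spread on agar and colonies were counted after 48 h at 35 °C. MFC is the lowest concentration killing 99.9% of the inoculum. The MFC/MIC ratio was then calculated to classify activity as fungistatic or fungicidal.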

[3] = tested on: Aspergillus fumigatus; assay: Antifungal activity against Aspergillus fumigatus after 48 hrs by two fold dilution technique
Procedure, shortened: (§3)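 Broth MIC. Broth with log two-fold serial dilutions of compound was inoculated with about 1.6 × 10⁴–6 × 10⁴ c.f.u./ml of fungus and incubated 48 h at 35 °C. MIC is the lowest concentration arresting fungal growth.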

[4] = tested on: Trichophyton mentagrophytes; assay: Ratio of MFC to MIC for Trichophyton mentagrophytes; procedure, shortened: as §2
[5] = tested on: Klebsiella pneumoniae; assay: Antibacterial activity against Klebsiella pneumoniae after 24 hrs by two fold dilution technique; procedure, shortened: as §1
[6] = tested on: Streptococcus pyogenes; assay: Antibacterial activity against Streptococcus pyogenes after 18 to 24 hrs
[7] = tested on: Escherichia coli; assay: Antibacterial activity against Escherichia coli ATCC 25922 after 24 hrs by two fold dilution technique; details: ATCC 25922, 24 h; procedure, shortened: as §1
[8] = tested on: Trichophyton mentagrophytes; assay: Antifungal activity against Trichophyton mentagrophytes after 48 hrs by two fold dilution technique; procedure, shortened: as §3
[9] = tested on: Escherichia coli; assay: Antibacterial activity against Escherichia coli ATCC 25922 after 24 hrs by disc diffusion method
Procedure, shortened: (§4)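 Agar disc diffusion. A standard inoculum of […] c.f.u./ml (0.5 McFarland) was spread evenly on agar. 6 mm Whatman no. 1 paper discs, dry-heat sterilized (140 °C, 1 h), were soaked in test compound and placed on nutrient agar. Plates were inverted and incubated 24 h at 37 °C. Read-out: diameter of the inhibition zone.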

[10] = tested on: Klebsiella pneumoniae; assay: Antibacterial activity against Klebsiella pneumoniae after 18 to 24 hrs
[11] = tested on: Pseudomonas aeruginosa; assay: Antibacterial activity against Pseudomonas aeruginosa ATCC 27853 after 24 hrs by disc diffusion method; procedure, shortened: as §4
[12] = tested on: Aspergillus fumigatus; assay: Ratio of MFC to MIC for Aspergillus fumigatus; procedure, shortened: as §2
[13] = tested on: Streptococcus pyogenes; assay: Antibacterial activity against Streptococcus pyogenes after 24 hrs by two fold dilution technique; procedure, shortened: as §1
[14] = tested on: Trichophyton mentagrophytes; assay: Antifungal activity against Trichophyton mentagrophytes after 48 hrs by disk diffusion method
Procedure, shortened: (§5)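 Agar well diffusion with compounds in DMSO. The dish was lawned with a saline spore suspension, excess decanted, and dried 1 h at 37 °C. Wells were punched. Read-out: inhibition zone in mm. Griseofulvin served as standard and DMSO as negative control.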

[15] = tested on: Escherichia coli; assay: Antibacterial activity against Escherichia coli ATCC 25922 after 18 to 24 hrs
[16] = tested on: Aspergillus fumigatus; assay: Antifungal activity against Aspergillus fumigatus after 48 hrs by disk diffusion method; procedure, shortened: as §5
[17] = tested on: Candida albicans; assay: Antifungal activity against Candida albicans after 48 hrs by two fold dilution technique; procedure, shortened: as §3
[18] = tested on: Klebsiella pneumoniae; assay: Antibacterial activity against Klebsiella pneumoniae after 24 hrs by disc diffusion method; procedure, shortened: as §4
[19] = tested on: Streptococcus pyogenes; assay: Antibacterial activity against Streptococcus pyogenes after 24 hrs by disc diffusion method; procedure, shortened: as §4
[20] = tested on: Candida albicans; assay: Antifungal activity against Candida albicans after 48 hrs by disk diffusion method; procedure, shortened: as §5
[21] = tested on: Staphylococcus aureus; assay: Antibacterial activity against Staphylococcus aureus ATCC 25923 after 18 to 24 hrs
[22] = tested on: Talaromyces marneffei; assay: Antifungal activity against Penicillium marneffei after 48 hrs by disk diffusion method; procedure, shortened: as §5
[23] = tested on: Talaromyces marneffei; assay: Antifungal activity against Penicillium marneffei after 48 hrs by two fold dilution technique; procedure, shortened: as §3
[24] = tested on: Talaromyces marneffei; assay: Ratio of MFC to MIC for Penicillium marneffei; procedure, shortened: as §2
[25] = tested on: Pseudomonas aeruginosa; assay: Antibacterial activity against Pseudomonas aeruginosa ATCC 27853 after 24 hrs by two fold dilution technique; details: ATCC 27853, 24 h; procedure, shortened: as §1
[26] = tested on: Staphylococcus aureus; assay: Antibacterial activity against Staphylococcus aureus ATCC 25923 after 24 hrs by disc diffusion method; procedure, shortened: as §4
[27] = tested on: Pseudomonas aeruginosa; assay: Antibacterial activity against Pseudomonas aeruginosa ATCC 27853 after 18 to 24 hrs
[28] = tested on: Pseudomonas aeruginosa; assay: Antibacterial activity against Pseudomonas aeruginosa ATCC 27853 at 30 ug after 24 hrs by disc diffusion method; details: ATCC 27853, 24 h, read-out: DIZ; procedure, shortened: as §4
[29] = tested on: Escherichia coli; assay: Antibacterial activity against Escherichia coli ATCC 25922 at 30 ug after 24 hrs by disc diffusion method; details: ATCC 25922, 24 h, read-out: DIZ; procedure, shortened: as §4
[30] = tested on: Klebsiella pneumoniae; assay: Antibacterial activity against Klebsiella pneumoniae at 30 ug after 24 hrs by disc diffusion method; details: read-out: DIZ; procedure, shortened: as §4
[31] = tested on: Streptococcus pyogenes; assay: Antibacterial activity against Streptococcus pyogenes at 30 ug after 24 hrs by disc diffusion method; details: read-out: DIZ; procedure, shortened: as §4
[32] = tested on: Staphylococcus aureus; assay: Antibacterial activity against Staphylococcus aureus ATCC 25923 at 30 ug after 24 hrs by disc diffusion method; details: ATCC 25923, 24 h, read-out: DIZ
Procedure, shortened: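 Disc diffusion. Inoculum of […] c.f.u./ml (0.5 McFarland) spread on sterile nutrient agar plates. 6 mm Whatman no. 1 paper discs, dry-heat sterilised at 140 °C for 1 h, soaked in a known concentration of compound, then placed on the agar. DMSO disc as negative control. Plates inverted, incubated 24 h at 37 °C. Zone of inhibition diameter measured in mm.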

| MIC [1] [µg/mL] | MIC [3] [µg/mL] | MIC [5] [µg/mL] | MIC [7] [µg/mL] | MIC [8] [µg/mL] | MIC [13] [µg/mL] | MIC [25] [µg/mL] | Compound | Ratio [2] | MFC [3] [µg/mL] | Ratio [4] | MBC [6] [µg/mL] | MFC [8] [µg/mL] | diameter of the inhibition zone (DIZ) [9] [mm] | MBC [10] [µg/mL] | diameter of the inhibition zone (DIZ) [11] [mm] | Ratio [12] | diameter of the inhibition zone (DIZ) [14] [mm] | MBC [15] [µg/mL] | MBC [21] [µg/mL] | MBC [27] [µg/mL] | other results |
| --- | --- | --- | --- | --- | --- | --- | --- | --- | --- | --- | --- | --- | --- | --- | --- | --- | --- | --- | --- | --- | --- |
| 6.25 (≈ 15.1 µM) | 12.5 (≈ 30.2 µM) | 6.25 (≈ 15.1 µM) | 6.25 (≈ 15.1 µM) | 12.5 (≈ 30.2 µM) | 6.25 (≈ 15.1 µM) | 6.25 (≈ 15.1 µM) | CCCCCC[C@@H](O)C/C=C\CCCCCCCc1nnc(Nc2ccccc2)o1 | 4 | 50 (≈ 121 µM) | 4 | 12.5 (≈ 30.2 µM) | 50 (≈ 121 µM) | 22.8 | 6.25 (≈ 15.1 µM) | 25.6 | 4 | 17.5 | 25 (≈ 60.4 µM) | 12.5 (≈ 30.2 µM) | 50 (≈ 121 µM) | diameter of the inhibition zone (DIZ) [16]: 20.7 mm; MFC [17]: 100 µg/mL (≈ 242 µM); MIC [17]: 25 µg/mL (≈ 60.4 µM); diameter of the inhibition zone (DIZ) [18]: 19.7 mm; diameter of the inhibition zone (DIZ) [19]: 21.2 mm; diameter of the inhibition zone (DIZ) [20]: 23.3 mm; diameter of the inhibition zone (DIZ) [22]: 13.9 mm; MFC [23]: 100 µg/mL (≈ 242 µM); MIC [23]: 12.5 µg/mL (≈ 30.2 µM); Ratio [24]: 8; diameter of the inhibition zone (DIZ) [26]: 20.2 mm |
| 12.5 (≈ 30.2 µM) | 25 (≈ 60.4 µM) | 6.25 (≈ 15.1 µM) | 6.25 (≈ 15.1 µM) | 25 (≈ 60.4 µM) | 6.25 (≈ 15.1 µM) | 6.25 (≈ 15.1 µM) | CCCCC/C=C\CC[C@H](O)CCCCCCCc1nnc(Nc2ccccc2)o1 | 2 | 50 (≈ 121 µM) | 2 | 25 (≈ 60.4 µM) | 50 (≈ 121 µM) | 21.6 | 25 (≈ 60.4 µM) | 19.4 | 2 | 18.7 | 25 (≈ 60.4 µM) | 12.5 (≈ 30.2 µM) | 50 (≈ 121 µM) | diameter of the inhibition zone (DIZ) [16]: 21.6 mm; MFC [17]: 25 µg/mL (≈ 60.4 µM); MIC [17]: 12.5 µg/mL (≈ 30.2 µM); diameter of the inhibition zone (DIZ) [18]: 20.2 mm; diameter of the inhibition zone (DIZ) [19]: 20.1 mm; diameter of the inhibition zone (DIZ) [20]: 23.2 mm; diameter of the inhibition zone (DIZ) [22]: 16.3 mm; MFC [23]: 100 µg/mL (≈ 242 µM); MIC [23]: 25 µg/mL (≈ 60.4 µM); Ratio [24]: 4; diameter of the inhibition zone (DIZ) [26]: 21.1 mm |

| Compound | MIC [1] [µg/mL] | MIC [3] [µg/mL] | MIC [5] [µg/mL] | MIC [7] [µg/mL] | MIC [8] [µg/mL] | MIC [13] [µg/mL] | MIC [25] [µg/mL] | Ratio [2] | MFC [3] [µg/mL] | Ratio [4] | MBC [6] [µg/mL] | MFC [8] [µg/mL] | diameter of the inhibition zone (DIZ) [9] [mm] | MBC [10] [µg/mL] | diameter of the inhibition zone (DIZ) [11] [mm] | Ratio [12] | diameter of the inhibition zone (DIZ) [14] [mm] | MBC [15] [µg/mL] | MBC [21] [µg/mL] | MBC [27] [µg/mL] | other results |
| --- | --- | --- | --- | --- | --- | --- | --- | --- | --- | --- | --- | --- | --- | --- | --- | --- | --- | --- | --- | --- | --- |
| O=C(N[C@H](CO)[C@H](O)c1ccc([N+](=O)[O-])cc1)C(Cl)Cl [CHLORAMPHENICOL] | 6.25 (≈ 19.3 µM) | – | 6.25 (≈ 19.3 µM) | 6.25 (≈ 19.3 µM) | – | 6.25 (≈ 19.3 µM) | 6.25 (≈ 19.3 µM) | – | – | – | 12.5 (≈ 38.7 µM) | – | – | 12.5 (≈ 38.7 µM) | – | – | – | 12.5 (≈ 38.7 µM) | 12.5 (≈ 38.7 µM) | 12.5 (≈ 38.7 µM) | zone of inhibition at 30 µg/disc [28]: 32 mm; zone of inhibition at 30 µg/disc [29]: 27 mm; zone of inhibition at 30 µg/disc [30]: 19 mm; zone of inhibition at 30 µg/disc [31]: 23 mm; zone of inhibition at 30 µg/disc [32]: 22 mm |
